From ChEMBL document CHEMBL1125148, “(R)-4-oxo-5-phosphononorvaline: a new competitive glutamate antagonist at the NMDA receptor complex” (J Med Chem, 1990)

Key:
Glutamate receptor 1 = Glutamate receptor 1 (Rattus norvegicus, UniProt P19490); test: Binding affinity towards AMPA receptor using [3H]AMPA as radioligand; Inactive
Rattus norvegicus = species: Rattus norvegicus; test: Percent inhibition of glutamate activity against cGMP was determined; format: functional
[1] = target: Glutamate receptor ionotropic, kainate 3 (Rattus norvegicus, UniProt P42264); test: Binding affinity towards Ionotropic glutamate receptor kainate using [3H]-kainic acid as radioligand; Inactive
[2] = In vitro binding affinity towards N-methyl-D-aspartate glutamate receptor of the glutamate receptor using [3H]CPP as radioligand in rat cerebral cortical membranes.; format: cell membranes, Membrane
How it was run: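 Rat brain membranes incubated with 10 nM [3H]CPP across a range of unlabeled antagonist concentrations. Specific binding was measured by centrifugation assay and expressed as percent inhibition versus concentration.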

Chain of Glutamate receptor 1 (P19490 whole entry): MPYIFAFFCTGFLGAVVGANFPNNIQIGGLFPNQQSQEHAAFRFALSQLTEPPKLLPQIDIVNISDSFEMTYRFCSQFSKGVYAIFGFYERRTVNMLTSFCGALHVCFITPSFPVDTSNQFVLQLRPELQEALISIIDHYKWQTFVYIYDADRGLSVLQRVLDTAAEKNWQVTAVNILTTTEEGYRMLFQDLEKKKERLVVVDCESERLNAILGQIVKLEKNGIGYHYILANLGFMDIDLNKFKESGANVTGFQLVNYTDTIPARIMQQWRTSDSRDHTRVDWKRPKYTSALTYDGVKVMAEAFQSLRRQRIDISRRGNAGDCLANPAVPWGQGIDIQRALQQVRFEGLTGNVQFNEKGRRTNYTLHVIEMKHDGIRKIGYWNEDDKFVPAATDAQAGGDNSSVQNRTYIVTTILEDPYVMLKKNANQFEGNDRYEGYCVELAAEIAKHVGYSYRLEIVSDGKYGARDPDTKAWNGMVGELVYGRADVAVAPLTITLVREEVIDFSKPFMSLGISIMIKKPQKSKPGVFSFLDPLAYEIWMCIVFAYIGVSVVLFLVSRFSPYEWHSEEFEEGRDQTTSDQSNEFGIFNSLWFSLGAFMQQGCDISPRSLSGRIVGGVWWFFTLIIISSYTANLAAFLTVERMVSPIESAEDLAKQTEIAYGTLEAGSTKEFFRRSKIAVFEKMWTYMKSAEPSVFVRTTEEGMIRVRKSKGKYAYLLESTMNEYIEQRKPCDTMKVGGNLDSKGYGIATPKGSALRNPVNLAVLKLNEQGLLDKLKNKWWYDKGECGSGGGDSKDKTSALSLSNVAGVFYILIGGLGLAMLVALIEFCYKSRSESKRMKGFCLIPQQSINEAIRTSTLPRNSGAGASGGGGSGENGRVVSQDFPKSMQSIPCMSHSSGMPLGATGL
Chain of Glutamate receptor ionotropic, kainate 3 (P42264 whole entry): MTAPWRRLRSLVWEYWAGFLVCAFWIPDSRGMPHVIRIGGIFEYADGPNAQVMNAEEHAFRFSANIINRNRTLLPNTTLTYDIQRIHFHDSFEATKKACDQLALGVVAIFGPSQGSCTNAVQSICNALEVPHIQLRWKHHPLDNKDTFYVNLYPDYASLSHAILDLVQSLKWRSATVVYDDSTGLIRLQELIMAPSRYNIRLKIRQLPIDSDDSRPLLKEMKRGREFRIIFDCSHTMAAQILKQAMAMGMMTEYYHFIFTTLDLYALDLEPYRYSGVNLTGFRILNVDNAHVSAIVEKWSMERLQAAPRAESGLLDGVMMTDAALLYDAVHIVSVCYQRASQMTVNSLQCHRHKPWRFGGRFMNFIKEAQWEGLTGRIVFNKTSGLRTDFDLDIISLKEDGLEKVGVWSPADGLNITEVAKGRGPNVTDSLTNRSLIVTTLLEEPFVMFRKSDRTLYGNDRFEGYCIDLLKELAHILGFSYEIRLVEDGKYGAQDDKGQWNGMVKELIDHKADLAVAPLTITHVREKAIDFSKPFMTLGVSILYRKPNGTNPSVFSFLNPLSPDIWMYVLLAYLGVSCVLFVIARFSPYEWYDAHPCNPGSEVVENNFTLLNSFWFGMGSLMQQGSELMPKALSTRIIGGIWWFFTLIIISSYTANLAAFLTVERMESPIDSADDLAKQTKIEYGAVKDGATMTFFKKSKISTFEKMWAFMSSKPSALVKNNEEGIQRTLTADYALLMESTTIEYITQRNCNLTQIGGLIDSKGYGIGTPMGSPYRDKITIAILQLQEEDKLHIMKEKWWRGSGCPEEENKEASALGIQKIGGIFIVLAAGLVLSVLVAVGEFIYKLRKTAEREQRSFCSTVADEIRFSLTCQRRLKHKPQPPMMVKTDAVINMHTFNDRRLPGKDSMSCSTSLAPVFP

With `O=C(O)C1CN(CCCP(=O)(O)O)CCN1` (stereo not given) the Ki (Glutamate receptor 1) was > 100 µM, the IC50 (Rattus norvegicus) was 0.8 µM and the Ki [1] was > 100 µM. The Ki [2] was 0.131 µM.
With `NC(CCCP(=O)(O)O)C(=O)O` (stereo not given) the Ki (Glutamate receptor 1) was > 100 µM, the IC50 (Rattus norvegicus) was 5.5 µM and the Ki [1] was > 100 µM. For the same compound, the Ki [2] was 0.176 µM.
In the case of `N[C@H](CC(=O)CP(=O)(O)O)C(=O)O`, the Ki (Glutamate receptor 1) is reported as > 100 µM, the IC50 (Rattus norvegicus) is reported as 5.9 µM and the Ki [1] is reported as > 100 µM. For the same compound, the Ki [2] was 0.109 µM.
For `NC(CCCCCP(=O)(O)O)C(=O)O` (stereo not given) [AP-7], the Ki (Glutamate receptor 1) was > 100 µM, the IC50 (Rattus norvegicus) was 14.1 µM and the Ki [1] was > 100 µM. For the same compound, the Ki [2] was 0.73 µM.
With `O=C(O)[C@@H]1C[C@H](CP(=O)(O)O)CCN1` [SELFOTEL] the Ki (Glutamate receptor 1) was > 100 µM, the IC50 (Rattus norvegicus) was 1.1 µM and the Ki [1] was > 100 µM. It also gave a Ki [2] of 0.099 µM.
